The text below walks through data of ChEMBL document CHEMBL5338796, “Discovery of a Selective and Orally Bioavailable FGFR2 Degrader for Treating Gastric Cancer” (J Med Chem, 2023).

In data set [1] the target is Fibroblast growth factor receptor 1 (Homo sapiens) (UniProt P11362). As to the kind of experiment: Induction of FGFR1 degradation in human NCI-H1581 cells at 100 nM measured for 6 hrs Western blot analysis relative to control. It is filed as cell-based. Put shortly: (§1)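 NCI-H1581 (FGFR1), MCF7 (FGFR3) and Huh7 (FGFR4) cells, which endogenously express the isoforms, treated with 100 nM for 6 h; isoform levels by Western blot against β-actin, three biologically independent experiments.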
(In general: A western blot detects proteins with antibodies after separation by electrophoresis.)

Data set [2] addresses Fibroblast growth factor receptor 2 (Homo sapiens) (UniProt P21802). As to the kind of experiment: Induction of FGFR2 receptor internalization in human KATO III stomach cancer cell line at 100 nM measured for 6 hrs by immunofluorescence assay. Type of data set: cell-based. The note with it: filed as activator. Put shortly: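 KATO III cells treated with 100 nM for 3 or 6 h, fixed in 2% formaldehyde 2 min, blocked 5% BSA 1 h, anti-FGFR2 overnight, Alexa Fluor 488 secondary 1 h, DAPI 10 min; imaged by fluorescence microscopy.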

A short description of data set [3]: Cmax in mouse at 3 mg/kg, iv measured at 0.083 to 24 hrs by LC-MS/MS analysis. The note with it: in vivo.
Data set [4] deals with T1, Protein cereblon/Fibroblast growth factor receptor 2 (Homo sapiens, UniProt P21802+Q96SW2). As to the kind of experiment: PROTAC activity at CRBN/FGFR2 in human KATO III stomach cancer cell line membrane assessed as reduction in membrane bound FGFR2 at 100 nM measured for 6 hrs by flow cytometry analysis. It is filed as cell membranes. Put shortly:
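Approx. 2 × 10^6 KATO III cells were treated 6 h at 100 nM. They were washed in cold PBS and stained with anti-FGFR2 (1:100, 4 °C, 1 h), then with Alexa Fluor 488 secondary (1:500, 4 °C, 1 h). Surface FGFR2 was read by flow cytometry on at least 100,000 events, with 488 nm excitation and FITC detection at 519 nm.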

Data set [5] can be described thus: Tmax in Sprague-Dawley rat at 3 mg/kg, iv measured at 0.083 to 24 hrs by LC-MS/MS analysis. Type of data set: ADME, organism-based. The note with it: in vivo, time 0.083-24 hrs. The procedure, abridged:
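Male Sprague Dawley rats received a single dose of 3 mg/kg i.v. or 20 mg/kg p.o. Vehicle was 10% Solutol, 85% (10% HP-β-CD in saline) and 5% DMSO, adjusted to pH 9–10. Plasma was assayed by LC–MS/MS.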

The nature of data set [6]: Hepatotoxicity in ICR mouse assessed as effect on AST level at 20 mg/kg, po measured for 30 days. Type of data set: toxicity, organism-based. The conditions noted are these: in vivo, 720 h, time 30 day. Put shortly:
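ICR mice given 20 mg/kg/day orally for 30 days (n = 6), vehicle controls; mortality and clinical signs checked daily, then AST/ALT and creatinine, organ weights, haematology and H&E of heart, liver, spleen, lung, kidney.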

Data set [7] is described as follows: Toxicity in ICR mouse assessed as morphological changes in liver at 20 mg/kg, po measured for 30 days by hematoxyin-eosin staining based analysis. The conditions noted are these: in vivo, 720 h, time 30 day. Type of data set: organism-based. The procedure, abridged:
(§2)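 ICR mice (n = 6) were dosed orally at 20 mg/kg/day for 30 days, alongside vehicle-treated controls. Mortality and clinical signs were checked daily. At the end, body and organ weights were recorded. Heart, liver, spleen, lung and kidney were examined by hematoxylin and eosin staining.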

Data set [8] addresses Fibroblast growth factor receptor 4 (Homo sapiens) (UniProt P22455). Description: Induction of FGFR4 degradation in human Huh-7 cells at 100 nM measured for 6 hrs Western blot analysis. It is filed as cell-based. Put shortly: as §1
The nature of data set [9]: Cmax in mouse at 20 mg/kg, po measured at 0.25 to 24 hrs by LC-MS/MS analysis. The note with it: in vivo.
For data set [10], the target named is Macrophage colony-stimulating factor 1 receptor (Homo sapiens) (UniProt P07333). Description: Induction of CSF1R degradation in human THP-1 cells at 0.5 to 10 uM measured for 6 hrs Western blot analysis. It is filed as cell-based. The note with it: dose 0.0005-10 µM, in the assay text read “0.5 nM to 10 uM” for “0.5 to 10 uM”. Put shortly: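 THP-1 cells exposed 6 h to 0.5–10,000 nM degrader (from 10 mM DMSO stock, final DMSO below 0.5%); lysates in 2× loading buffer, SDS-PAGE, PVDF, anti-CSF1R (1:1000) with β-actin loading control, ECL detection.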

The target of data set [11] is Tyrosine-protein kinase ABL1 (Homo sapiens) (UniProt P00519). Description: Inhibition of human ABL1 at 1000 nM by KINOMEscan analysis relative to control.
Data set [12] in a line: Half life in Sprague-Dawley rat at 3 mg/kg, iv measured at 0.083 to 24 hrs by LC-MS/MS analysis. The note with it: in vivo, time 0.083-24 hrs. It is filed as ADME, organism-based. Put shortly:
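Male Sprague Dawley rats, single dose i.v. 3 mg/kg or p.o. 20 mg/kg in 10% Solutol, 85% (10% HP-β-CD in saline), 5% DMSO, pH adjusted to 9–10.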

The nature of data set [13]: AUC (0 to infinity) in mouse at 20 mg/kg, po measured at 0.25 to 24 hrs by LC-MS/MS analysis. The note with it: in vivo.
The target in data set [14] is T1, Protein cereblon/Fibroblast growth factor receptor 2. As to the kind of experiment: PROTAC activity at CRBN/FGFR2 in human KATO III stomach cancer cell line assessed as FGFR2 degradation by measuring FGFR2 expression level upto 300 nM measured for 6 hrs by Western blotting analysis. It is filed as cell-based. Put shortly:
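KATO III cells treated 6 h across 0.5–10,000 nM (DMSO stock, final DMSO below 0.5%); FGFR2 immunoblotted, quantified as FGFR2/β-actin ratio normalized to DMSO-treated cells, three independent biological experiments; DC50 and Dmax derived from the curve.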

The subject of data set [15] is SNU-16. As to the kind of experiment: Antitumor activity against human SNU-16 cells xenografted in BALB/c nude mouse assessed as reduction in ERK1/2 phosphorylation in tumor at 20 mg/kg, po measured at 4 hrs. It is filed as functional, organism-based. Put shortly: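 Female BALB/c nude mice, 5 weeks old (20–22 g), s.c. right-flank SNU-16 implants, randomized by body weight into groups (n = 5) once tumours reached 50–100 mm3. Dosing 20 mg/kg/day intragastric in 0.5% CMC-Na for 15 d; vehicle controls. Tumour width and length measured every 2 days; tumours harvested 4 h after last dose and lysates immunoblotted for pFGFR, FGFR2, pPLCγ, pErk.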
In general terms: Xenograft models place foreign cells or tissue in a host animal.

Data set [16] has as its target T1, Protein cereblon/Fibroblast growth factor receptor 2. Description: PROTAC activity at CRBN/FGFR2 in human KATO III stomach cancer cell line assessed as FGFR2 degradation measured for 6 hrs by immunoblot analysis. It is filed as cell-based. The procedure, abridged: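 KATO III cells treated for 6 h at the stated concentrations, added from 10 mM DMSO stocks (final DMSO below 0.5%). Cells were washed with PBS and lysed in 2× loading buffer, then run on SDS-PAGE and blotted to PVDF. Anti-FGFR2 was applied overnight at 4 °C, with ECL detection. FGFR2 was expressed as FGFR2/β-actin, normalized to DMSO-treated cells, from three independent biological experiments.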

Data set [17] concerns SNU-16. As to the kind of experiment: Antiproliferative activity against human SNU-16 cells assessed as reduction in cell viability measured for 72 hrs by celltiter-glo reagent based assay. Type of data set: functional. The conditions noted are these: SNU-16, 72 h. Put shortly: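 Cancer lines KATO III, SNU16, NCI-H716, NCI-H1975, MV-4-11 and HEK293T treated 72 h; antiproliferative IC50 given as mean ± s.d. from three independent biological experiments.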
A general note: Cellular ATP, detected with luciferase, serves as a proxy for viable cell number.

Data set [18] can be described thus: Toxicity in ICR mouse assessed as change in liver weight at 20 mg/kg, po measured for 30 days. It is filed as organism-based. The conditions noted are these: in vivo, 720 h, time 30 day. Put shortly: as §2

Activity calls are given as the source filed them.

T1 sequence (P21802 22-821 limits assumed): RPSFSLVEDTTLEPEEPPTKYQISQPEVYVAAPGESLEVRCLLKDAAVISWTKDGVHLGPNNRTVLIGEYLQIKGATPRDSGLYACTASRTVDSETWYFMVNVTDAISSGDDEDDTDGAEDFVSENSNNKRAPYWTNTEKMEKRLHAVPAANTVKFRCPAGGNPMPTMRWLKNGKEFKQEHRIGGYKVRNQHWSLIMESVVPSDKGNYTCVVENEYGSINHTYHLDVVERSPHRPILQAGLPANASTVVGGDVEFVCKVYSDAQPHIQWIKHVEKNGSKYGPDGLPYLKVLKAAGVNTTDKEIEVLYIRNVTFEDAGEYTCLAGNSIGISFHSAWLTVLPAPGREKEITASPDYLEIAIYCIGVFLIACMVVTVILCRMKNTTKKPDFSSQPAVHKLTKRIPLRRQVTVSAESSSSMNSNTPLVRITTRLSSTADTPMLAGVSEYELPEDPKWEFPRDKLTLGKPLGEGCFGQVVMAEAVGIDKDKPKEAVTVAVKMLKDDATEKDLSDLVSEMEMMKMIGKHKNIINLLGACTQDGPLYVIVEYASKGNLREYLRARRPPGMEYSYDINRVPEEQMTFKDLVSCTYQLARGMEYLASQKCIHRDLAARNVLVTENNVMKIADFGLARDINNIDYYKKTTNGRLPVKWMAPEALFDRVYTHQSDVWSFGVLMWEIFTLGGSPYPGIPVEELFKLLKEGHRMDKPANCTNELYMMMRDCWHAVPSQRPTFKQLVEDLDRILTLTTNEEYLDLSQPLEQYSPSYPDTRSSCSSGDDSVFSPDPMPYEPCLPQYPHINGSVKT
T1 sequence (Q96SW2 whole entry partner): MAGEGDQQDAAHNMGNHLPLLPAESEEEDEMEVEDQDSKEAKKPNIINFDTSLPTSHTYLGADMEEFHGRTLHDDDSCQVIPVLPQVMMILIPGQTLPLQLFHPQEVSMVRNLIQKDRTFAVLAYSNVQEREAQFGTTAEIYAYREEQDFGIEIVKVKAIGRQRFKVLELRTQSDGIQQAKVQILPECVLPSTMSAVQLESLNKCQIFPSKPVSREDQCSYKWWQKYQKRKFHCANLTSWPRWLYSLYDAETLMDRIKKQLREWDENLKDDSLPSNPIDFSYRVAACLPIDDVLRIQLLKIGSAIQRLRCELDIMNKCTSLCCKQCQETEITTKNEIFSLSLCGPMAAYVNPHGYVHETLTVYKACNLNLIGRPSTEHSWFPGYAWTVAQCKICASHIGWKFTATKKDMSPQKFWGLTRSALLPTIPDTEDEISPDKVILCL
Fibroblast growth factor receptor 2 (Homo sapiens), sequence (P21802 22-821 limits assumed): as the sequence (P21802 22-821 limits assumed) above
Fibroblast growth factor receptor 1 (Homo sapiens), sequence (P11362 22-822 limits assumed): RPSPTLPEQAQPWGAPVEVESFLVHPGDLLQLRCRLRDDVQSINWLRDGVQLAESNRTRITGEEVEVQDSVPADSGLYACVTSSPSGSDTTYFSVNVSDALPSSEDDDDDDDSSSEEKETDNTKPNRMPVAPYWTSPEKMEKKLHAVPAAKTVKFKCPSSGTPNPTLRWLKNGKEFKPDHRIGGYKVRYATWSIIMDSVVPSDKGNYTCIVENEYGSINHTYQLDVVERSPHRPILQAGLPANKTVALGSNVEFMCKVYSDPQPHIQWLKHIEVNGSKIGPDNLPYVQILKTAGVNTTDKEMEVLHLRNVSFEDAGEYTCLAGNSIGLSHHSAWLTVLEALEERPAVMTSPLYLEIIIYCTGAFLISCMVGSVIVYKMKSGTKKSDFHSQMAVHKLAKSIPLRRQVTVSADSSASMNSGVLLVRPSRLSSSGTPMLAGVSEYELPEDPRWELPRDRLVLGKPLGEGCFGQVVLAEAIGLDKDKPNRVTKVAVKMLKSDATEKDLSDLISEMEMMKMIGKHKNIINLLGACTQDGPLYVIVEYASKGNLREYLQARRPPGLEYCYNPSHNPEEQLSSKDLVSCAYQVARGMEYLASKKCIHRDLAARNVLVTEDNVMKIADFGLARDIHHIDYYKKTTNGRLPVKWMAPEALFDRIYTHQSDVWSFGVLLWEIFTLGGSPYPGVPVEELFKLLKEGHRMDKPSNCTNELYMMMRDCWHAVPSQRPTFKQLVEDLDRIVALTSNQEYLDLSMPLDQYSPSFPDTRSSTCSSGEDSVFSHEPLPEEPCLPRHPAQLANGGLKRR
Fibroblast growth factor receptor 4 (Homo sapiens), sequence (P22455 22-802 limits assumed): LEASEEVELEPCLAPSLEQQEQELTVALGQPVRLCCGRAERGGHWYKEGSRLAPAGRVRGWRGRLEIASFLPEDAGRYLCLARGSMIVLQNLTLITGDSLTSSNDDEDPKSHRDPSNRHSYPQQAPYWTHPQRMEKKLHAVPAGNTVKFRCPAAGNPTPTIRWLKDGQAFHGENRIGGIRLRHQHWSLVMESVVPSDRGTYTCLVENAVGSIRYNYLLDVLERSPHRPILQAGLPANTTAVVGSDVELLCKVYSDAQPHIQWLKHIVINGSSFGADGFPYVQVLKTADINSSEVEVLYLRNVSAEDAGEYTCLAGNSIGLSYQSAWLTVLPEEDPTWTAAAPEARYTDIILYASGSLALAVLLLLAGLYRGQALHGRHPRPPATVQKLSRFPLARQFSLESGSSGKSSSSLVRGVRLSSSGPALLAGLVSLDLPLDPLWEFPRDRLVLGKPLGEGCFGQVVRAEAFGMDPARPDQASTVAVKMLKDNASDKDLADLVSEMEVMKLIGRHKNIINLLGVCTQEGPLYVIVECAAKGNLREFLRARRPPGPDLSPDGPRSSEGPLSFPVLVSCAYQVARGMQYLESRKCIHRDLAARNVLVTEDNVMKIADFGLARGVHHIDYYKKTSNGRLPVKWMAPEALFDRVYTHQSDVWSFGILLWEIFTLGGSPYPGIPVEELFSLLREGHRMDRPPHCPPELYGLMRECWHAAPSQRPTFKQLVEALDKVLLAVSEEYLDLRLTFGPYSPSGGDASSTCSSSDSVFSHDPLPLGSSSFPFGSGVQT
Tyrosine-protein kinase ABL1 (Homo sapiens), sequence (P00519 whole entry): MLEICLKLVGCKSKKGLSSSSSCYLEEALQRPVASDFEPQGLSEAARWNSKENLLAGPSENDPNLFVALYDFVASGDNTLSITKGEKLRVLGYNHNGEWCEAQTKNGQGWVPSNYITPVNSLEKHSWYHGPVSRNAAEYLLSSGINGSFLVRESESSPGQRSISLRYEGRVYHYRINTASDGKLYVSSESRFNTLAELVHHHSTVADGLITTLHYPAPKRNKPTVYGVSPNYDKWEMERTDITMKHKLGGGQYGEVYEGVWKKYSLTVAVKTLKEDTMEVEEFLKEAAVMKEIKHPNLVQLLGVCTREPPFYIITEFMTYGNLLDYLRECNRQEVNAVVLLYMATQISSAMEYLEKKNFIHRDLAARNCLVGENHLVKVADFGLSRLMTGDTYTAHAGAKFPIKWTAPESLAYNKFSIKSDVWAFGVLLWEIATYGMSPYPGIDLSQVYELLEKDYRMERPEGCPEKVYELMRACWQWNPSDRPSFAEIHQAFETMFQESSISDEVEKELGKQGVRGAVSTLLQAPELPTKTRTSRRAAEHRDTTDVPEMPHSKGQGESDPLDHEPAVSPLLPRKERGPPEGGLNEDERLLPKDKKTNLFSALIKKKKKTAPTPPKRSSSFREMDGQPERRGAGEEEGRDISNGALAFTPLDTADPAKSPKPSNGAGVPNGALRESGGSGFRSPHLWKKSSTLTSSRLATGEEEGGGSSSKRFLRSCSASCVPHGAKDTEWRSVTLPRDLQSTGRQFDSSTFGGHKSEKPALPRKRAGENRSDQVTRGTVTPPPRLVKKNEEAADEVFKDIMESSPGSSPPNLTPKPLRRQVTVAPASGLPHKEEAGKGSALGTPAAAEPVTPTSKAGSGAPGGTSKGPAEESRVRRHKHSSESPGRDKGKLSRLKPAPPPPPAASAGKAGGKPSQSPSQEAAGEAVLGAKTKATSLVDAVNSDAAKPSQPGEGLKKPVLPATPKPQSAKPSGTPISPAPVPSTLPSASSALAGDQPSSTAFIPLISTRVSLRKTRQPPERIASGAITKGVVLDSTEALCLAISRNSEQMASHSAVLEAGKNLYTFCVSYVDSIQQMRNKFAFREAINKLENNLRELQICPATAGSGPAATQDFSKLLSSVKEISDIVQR
Macrophage colony-stimulating factor 1 receptor (Homo sapiens), sequence (P07333 whole entry): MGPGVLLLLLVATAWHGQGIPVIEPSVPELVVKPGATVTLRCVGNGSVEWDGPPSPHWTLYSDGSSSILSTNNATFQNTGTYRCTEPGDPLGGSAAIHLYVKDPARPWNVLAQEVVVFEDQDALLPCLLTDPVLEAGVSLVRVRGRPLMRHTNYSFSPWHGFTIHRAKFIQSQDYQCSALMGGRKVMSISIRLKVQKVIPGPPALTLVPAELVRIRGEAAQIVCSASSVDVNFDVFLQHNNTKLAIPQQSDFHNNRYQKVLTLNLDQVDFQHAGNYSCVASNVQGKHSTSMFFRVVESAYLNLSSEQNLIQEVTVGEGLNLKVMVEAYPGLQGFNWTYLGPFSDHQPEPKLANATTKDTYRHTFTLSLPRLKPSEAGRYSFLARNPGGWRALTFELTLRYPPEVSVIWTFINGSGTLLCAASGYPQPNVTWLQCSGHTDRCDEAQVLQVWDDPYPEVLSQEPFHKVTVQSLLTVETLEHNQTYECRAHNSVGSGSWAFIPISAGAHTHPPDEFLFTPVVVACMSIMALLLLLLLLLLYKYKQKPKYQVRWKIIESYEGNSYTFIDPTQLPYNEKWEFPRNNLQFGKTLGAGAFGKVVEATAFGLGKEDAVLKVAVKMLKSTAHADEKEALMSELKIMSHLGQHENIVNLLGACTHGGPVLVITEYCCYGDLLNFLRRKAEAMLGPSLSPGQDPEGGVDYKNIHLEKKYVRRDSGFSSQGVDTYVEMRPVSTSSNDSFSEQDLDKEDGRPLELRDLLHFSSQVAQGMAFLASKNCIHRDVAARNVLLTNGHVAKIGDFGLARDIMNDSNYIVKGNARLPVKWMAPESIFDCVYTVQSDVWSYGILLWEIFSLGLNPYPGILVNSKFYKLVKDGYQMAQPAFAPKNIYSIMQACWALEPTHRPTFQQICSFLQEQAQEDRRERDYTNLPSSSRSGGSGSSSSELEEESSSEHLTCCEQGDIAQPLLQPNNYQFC

`COc1cc(OC)c(Cl)c(NC(=O)N(C)c2cc(Nc3ccc(N4CCN(C(=O)C5CCN(c6ccc7c(c6)C(=O)N(C6CCC(=O)NC6=O)C7=O)CC5)CC4)cc3)ncn2)c1Cl` (stereo not drawn): the Activity was 43% in [1], “Non-Toxic” in [6], “Non-Toxic” in data set [7] and “Non-Toxic” in data set [18]. Besides, the result in data set [2], in data set [4] and in data set [15] was Active. Moreover, the highest concentration (Cmax) amounted to 655 ng/mL in [3] and 82.1 ng/mL in data set [9]. The Tmax in [5] is 4.98 min. The result in data set [8], in data set [10], in [14] and in data set [16] was inactive. In [11], this molecule registered an inhibition of 47%. Besides, the half-life in data set [12] was 58.2 min. In data set [13], this molecule yielded an AUC(0-inf) of 387 ng·h/mL. Besides, in data set [17], the IC50 stood at 3.7 nM.

Broadly, the Cmax is the maximum level reached in the sampled fluid or tissue. In general, Tmax refers to the time from dosing to the highest level. By inhibition is commonly meant the share of the control response that was lost under treatment. Higher therefore signals strong suppression. For orientation: half-life means the time needed for the level to fall by half in the phase considered. The AUC(0-inf) is the area under the concentration-time curve extrapolated to infinity. Higher therefore signals more exposure. For orientation: IC50 means the concentration that inhibits the measured activity by half.
